Laboratory results published in ChEMBL document CHEMBL5380787, “Optimized M24B Aminopeptidase Inhibitors for CARD8 Inflammasome Activation” (J Med Chem, 2023).

Assays:
MV4-11 [1] = assay: Cytotoxicity against CASP1 knockout human MV4-11 cells assessed as reduction in cell viability incubated for 24 hrs by celltiter-glo assay; type: functional, cell-based; settings: MV4-11, 24 h
Outline: (§1)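 MV4;11 cells (WT or CASP1−/−), grown in RPMI 1640 with 10% FBS at 37 °C, 5% CO2, plated 2000 cells/well, dosed by pintool across 100 μM to 15.2 nM in three-fold steps for 24 h. Viability by CellTiter-Glo luminescence after 2 min shaking and 10 min at 25 °C. IC50 as mean ± SEM of three biological replicates.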

MV4-11 [2] = assay: Cytotoxicity against human MV4-11 cells assessed as reduction in cell viability incubated for 24 hrs by celltiter-glo assay; type: functional, cell-based; settings: MV4-11, 24 h; outline: as §1
MV4-11 [3] = assay: Cytotoxicity against CASP1 knockout human MV4-11 cells assessed as reduction in cell viability at 0.015 to 100 uM incubated for 24 hrs by celltiter-glo assay; type: functional; settings: dose 0.015-100 µM; outline: as §1
MV4-11 [4] = assay: Cytotoxicity against human MV4-11 cells assessed as reduction in cell viability at 0.015 to 100 uM incubated for 24 hrs by celltiter-glo assay; type: functional; settings: dose 0.015-100 µM; outline: as §1
Xaa-Pro dipeptidase = target: T1, Xaa-Pro dipeptidase (Homo sapiens, UniProt P12955); assay: Inhibition of recombinant human PEPD using Ala-Pro as substrate assessed as alanine release by measuring increase in fluorescense signal by fluorescence based analysis
T1 sequence (P12955 whole entry): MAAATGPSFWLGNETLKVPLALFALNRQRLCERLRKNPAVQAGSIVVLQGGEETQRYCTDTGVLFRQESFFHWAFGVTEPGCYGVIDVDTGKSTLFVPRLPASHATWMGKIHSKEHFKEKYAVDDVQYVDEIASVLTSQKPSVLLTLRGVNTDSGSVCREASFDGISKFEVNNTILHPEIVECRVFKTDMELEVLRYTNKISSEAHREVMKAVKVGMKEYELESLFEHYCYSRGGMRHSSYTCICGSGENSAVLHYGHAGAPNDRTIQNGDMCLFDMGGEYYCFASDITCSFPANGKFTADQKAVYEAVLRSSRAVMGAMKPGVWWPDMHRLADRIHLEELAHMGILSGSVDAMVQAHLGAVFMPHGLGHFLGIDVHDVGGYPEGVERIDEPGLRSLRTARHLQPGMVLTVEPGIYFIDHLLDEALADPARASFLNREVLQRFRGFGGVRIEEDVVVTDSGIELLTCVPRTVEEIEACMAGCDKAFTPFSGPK

Xaa-Pro aminopeptidase 1 = Xaa-Pro aminopeptidase 1 (Homo sapiens, UniProt Q9NQW7); assay: Inhibition of 6-His tagged XPNPEP1 (unknown origin) expressed in Escherichia coli Rosetta DE3 cells using H-Lys(abz)-Pro-Pro-pNA as substrate incubated for 60 mins by fluorescence based analysis
Chain of Xaa-Pro aminopeptidase 1 (Q9NQW7 whole entry): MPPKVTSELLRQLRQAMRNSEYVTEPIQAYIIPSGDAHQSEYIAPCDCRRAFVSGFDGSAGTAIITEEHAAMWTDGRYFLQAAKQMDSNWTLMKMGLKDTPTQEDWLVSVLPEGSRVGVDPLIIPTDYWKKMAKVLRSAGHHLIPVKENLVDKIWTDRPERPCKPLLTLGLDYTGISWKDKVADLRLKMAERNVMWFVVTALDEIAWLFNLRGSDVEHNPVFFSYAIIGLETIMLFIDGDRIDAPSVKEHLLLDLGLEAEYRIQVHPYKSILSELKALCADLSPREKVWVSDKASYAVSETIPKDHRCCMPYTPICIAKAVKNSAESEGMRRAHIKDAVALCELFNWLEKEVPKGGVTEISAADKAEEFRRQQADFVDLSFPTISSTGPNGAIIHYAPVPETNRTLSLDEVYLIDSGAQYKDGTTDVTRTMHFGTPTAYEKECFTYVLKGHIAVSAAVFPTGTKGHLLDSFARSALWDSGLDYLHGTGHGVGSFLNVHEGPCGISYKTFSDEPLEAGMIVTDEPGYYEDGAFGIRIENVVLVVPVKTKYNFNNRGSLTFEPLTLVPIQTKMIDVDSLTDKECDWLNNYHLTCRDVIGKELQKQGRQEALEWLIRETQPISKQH
Outline: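 His6-tagged XPNPEP1 was expressed in E. coli Rosetta DE3 (IPTG, 16 h, 37 °C) and purified on TALON resin. Enzyme at 3.5 nM was exposed to compound, then H-Lys(abz)-Pro-Pro-pNA was added at 100 μM final. Fluorescence (Ex/Em 320/410) was followed for 60 min. Single-point inhibition used 20 μM; IC50 as mean ± SEM of three biological replicates.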

IC50 (Xaa-Pro dipeptidase) | IC50 (Xaa-Pro aminopeptidase 1) | SMILES | IC50 (MV4-11 [1]) | IC50 (MV4-11 [2]) | Activity (MV4-11 [3]) | Activity (MV4-11 [4])
– | – | C[C@H](NC(=O)[C@@H]1CCCN1C(=O)[C@@H]1CCCN1C(=O)[C@@H](O)[C@H](N)Cc1ccccc1)C(N)=O | > 20 µM | > 20 µM | – | –
– | – | COC(=O)[C@H](CC(C)C)NC(=O)[C@@H](O)[C@H](N)CC(C)C | – | 19 µM | 12% | 30%
– | – | CONC(=O)[C@H](CC(C)C)NC(=O)[C@@H]1CCCN1C(=O)[C@@H](O)[C@H](N)CC(C)C | – | > 100 µM | – | –
– | – | CC(C)C[C@H](NC(=O)[C@@H]1CCCN1C(=O)[C@@H](O)[C@H](N)CC(C)C)C(=O)NC(C)(C)C | – | 7.3 µM | – | –
> 100 µM | – | CC(C)C[C@@H](N)[C@H](O)C(=O)N1CCCC1 | – | > 100 µM | 85% | 91%
– | – | CONC(=O)[C@@H]1CCCN1C(=O)[C@@H](O)[C@H](N)CC(C)C | – | > 100 µM | 103% | 95%
– | – | CC(C)C[C@H](NC(=O)[C@@H]1CCCN1C(=O)[C@@H](O)[C@H](N)CC(C)C)C(=O)NCCc1ccc2ccccc2c1 | – | 0.43 µM | – | –
– | – | CC(C)CCNC(=O)[C@@H]1CCCN1C(=O)[C@@H](O)[C@H](N)CC(C)C | – | 15 µM | 92% | 20%
– | – | CC(C)C[C@H](NC(=O)[C@@H]1CCCN1C(=O)[C@@H](O)[C@H](N)CC(C)C)C(=O)NCCc1ccc(-c2ccccc2)cc1 | – | 0.65 µM | – | –
> 100 µM | 298 µM | COC(=O)[C@H](CC(C)C)NC(=O)[C@@H](O)[C@H](N)Cc1ccccc1 [BESTATIN METHYL ESTER] | – | 3.9 µM | 11% | 11%
– | – | COC(=O)[C@@H]1C[C@H](F)CN1C(=O)[C@@H](O)[C@H](N)CC(C)C | – | 61 µM | 94% | 32%
– | – | COC(=O)[C@@H]1CC2(CC2)CN1C(=O)[C@@H](O)[C@H](N)CC(C)C | – | 8.1 µM | 101% | 43%
– | – | CC(C)C[C@@H](N)[C@H](O)C(=O)N1CCC[C@H]1C(N)=O | – | 17 µM | 96% | 35%
– | – | CC(C)C[C@H](NC(=O)[C@@H]1CCCN1C(=O)[C@@H](O)[C@H](N)CC(C)C)C(=O)N1CCC1 | – | > 100 µM | – | –
– | – | COC(=O)[C@@H]1CCCN1C(=O)[C@@H](O)[C@H](N)C(C)C | – | 46 µM | 104% | 23%
– | – | CC(C)C[C@H](NC(=O)[C@@H]1CCCN1C(=O)[C@@H](O)[C@H](N)CC(C)C)C(=O)N(C)C | – | 8.2 µM | – | –
– | – | COC(=O)[C@@H]1CCCN1C(=O)[C@@H](O)[C@@H](N)c1cccs1 | – | 10 µM | 71% | 22%
– | – | CC(C)C[C@H](NC(=O)[C@@H]1CCCN1C(=O)[C@@H](O)[C@H](N)CC(C)C)C(=O)NS(=O)(=O)N(C)C | – | > 100 µM | – | –
– | – | COC(=O)[C@@H]1CCCN1C(=O)[C@@H](O)[C@@H](N)c1ccco1 | – | 14 µM | 71% | 23%
– | – | CCCC[C@@H](N)[C@H](O)C(=O)N1CCC[C@H]1C(=O)OC | – | 11 µM | 98% | 20%
– | – | COC(=O)[C@@H]1CCCN1C(=O)[C@@H](O)[C@H](N)C12CC3CC(CC(C3)C1)C2 | – | > 100 µM | 98% | 83%
